Measurements: ChEMBL document CHEMBL3421591, “Improved Synthesis of Biotinol-5'-AMP: Implications for Antibacterial Discovery” (ACS Med Chem Lett, 2015)
Values after ≈ are worked out from the molar mass of the structure shown. Active and inactive are the calls of the source. No cut-off for these calls is given here.

What was measured:
[1] = Inhibition of Staphylococcus aureus recombinant BPL using 3H-biotin as substrate after 10 mins by liquid scintillation counting analysis; conditions: read-out: Ki(app)
Summary of the method: (§1)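 In vitro biotinylation assay measuring radiolabeled biotin incorporation onto an acceptor protein by each recombinant BPL, run at varying inhibitor concentrations. Apparent Ki was fitted with the Morrison tight-binding equation, accounting for the BPL concentration in the assay. It was then extrapolated using each enzyme's apparent K_M for biotin, assuming inhibition competitive with biotin.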

[2] = Inhibition of Klebsiella pneumonia recombinant BPL using 3H-biotin as substrate after 10 mins by liquid scintillation counting analysis; set-up: species or system Klebsiella pneumoniae; conditions: read-out: Ki(app); summary of the method: as §1
[3] = Inhibition of Acinetobacter calcoaceticus recombinant BPL using 3H-biotin as substrate after 10 mins by liquid scintillation counting analysis; conditions: read-out: Ki(app); summary of the method: as §1
[4] = Inhibition of Mycobacterium tuberculosis recombinant BPL using 3H-biotin as substrate after 10 mins by liquid scintillation counting analysis; conditions: read-out: Ki(app)
Summary of the method: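 Recombinant BPL activity was measured as radiolabelled biotin incorporated onto an acceptor protein, across a range of inhibitor concentrations. Apparent Ki came from the Morrison tight-binding equation, because Ki values lay within 10-fold of the BPL concentration used. Binding was treated as competitive with biotin, so values were extrapolated using the apparent KM for biotin.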

Staphylococcus aureus [5] = test: Competitive inhibition of Staphylococcus aureus recombinant BPL using 3H-biotin as substrate by Lineweaver-Burk plot analysis
Summary of the method: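 S. aureus BPL biotinylation with ³H-biotin: enzyme velocity measured across varying biotin concentrations at inhibitor 0, 20, 100 and 200 nM. Double-reciprocal Lineweaver–Burk plots of 1/velocity vs 1/biotin were used to define the inhibition mode, with K_M and V_max compared across inhibitor levels. Points are mean ± SEM of three replicates.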

[6] = system: Mycobacterium tuberculosis; test: Antimicrobial activity against Mycobacterium tuberculosis H37Rv after 16 to 20 hrs by two-fold microdilution broth method; type: functional
[7] = system: Mycobacterium tuberculosis; test: Antimicrobial activity against Mycobacterium tuberculosis 37892293 after 16 to 20 hrs by two-fold microdilution broth method; type: functional
[8] = system: Mycobacterium tuberculosis; test: Antimicrobial activity against Mycobacterium tuberculosis 3688023 after 16 to 20 hrs by two-fold microdilution broth method; type: functional
Staphylococcus aureus [9] = test: Antimicrobial activity against methicillin-sensitive Staphylococcus aureus after 16 to 20 hrs by two-fold microdilution broth method; type: functional
Staphylococcus aureus [10] = test: Antimicrobial activity against methicillin-resistant Staphylococcus aureus after 16 to 20 hrs by two-fold microdilution broth method; type: functional
Staphylococcus = test: Antimicrobial activity against coagulase-negative Staphylococcus after 16 to 20 hrs by two-fold microdilution broth method; type: functional
Escherichia coli = test: Antimicrobial activity against Escherichia coli ATCC 25922 after 16 to 20 hrs by two-fold microdilution broth method; type: functional
Enterococcus faecium = test: Antimicrobial activity against Enterococcus faecium after 16 to 20 hrs by two-fold microdilution broth method; type: functional
[11] = Cytotoxicity against human HepG2 cells after 24 to 48 hrs by WST-1 assay; type: cell-based
Enterococcus faecalis = test: Antimicrobial activity against Enterococcus faecalis after 16 to 20 hrs by two-fold microdilution broth method; type: functional

Row | SMILES | Ki [1] | Ki [2] | Ki [3] | Ki [4] | inhibition (Staphylococcus aureus [5]) | MIC [6] | MIC [7] | MIC [8] | MIC (Staphylococcus aureus [9]) | MIC (Staphylococcus aureus [10]) | MIC (Staphylococcus) | MIC (Escherichia coli) | MIC (Enterococcus faecium) | CC50 [11] | MIC (Enterococcus faecalis)
1 | Nc1ncnc2c1ncn2[C@@H]1O[C@H](COP(=O)(O)OCCCCC[C@@H]2SC[C@@H]3NC(=O)N[C@@H]32)[C@@H](O)[C@H]1O | 18 nM | 482 nM | 461 nM | 52 nM | Active | 2.5 µg/mL (≈ 4.47 µM) | 2.5 µg/mL (≈ 4.47 µM) | 0.5 µg/mL (≈ 0.894 µM) | 2 µg/mL (≈ 3.57 µM) | 2 µg/mL (≈ 3.57 µM) | 1 µg/mL (≈ 1.79 µM) | > 128 µg/mL | > 128 µg/mL | > 200 µg/mL | > 128 µg/mL
2 | Nc1ncnc2c1ncn2[C@@H]1O[C@H](CNS(=O)(=O)NC(=O)CCCC[C@@H]2SC[C@@H]3NC(=O)N[C@@H]32)[C@@H](O)[C@H]1O | – | – | – | – | – | 0.1 µg/mL (≈ 0.175 µM) | 0.1 µg/mL (≈ 0.175 µM) | 0.1 µg/mL (≈ 0.175 µM) | – | – | – | – | – | – | –
